Test results taken from ChEMBL document CHEMBL3244277, “Study of trans-cyclopropylbis (diketopiperazine) and chelating agents related to ICRF 159. Cytotoxicity, mutagenicity, and effects on scheduled and unscheduled DNA synthesis” (J Med Chem, 1977).

Experiments:
[1] = Cytotoxicity against chinese hamster V79-4 cells assessed as survival using 1 x 10^5 cells per plate at 10^-4 M after 24 hrs; format: cell-based, Cricetulus griseus; settings: read-out: Survival
Method in brief: (§1)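 Chinese hamster V-79A cells were seeded in 100-mm dishes, allowed to attach for 2 h, then exposed for 24 h to drug diluted from PBS stocks into Eagle's MEM with 15% fetal calf serum. Cells were rinsed twice in Hank's salt solution and grown drug-free for 7 days at 37 °C in 5% CO2. Colonies were stained with hematoxylin/eosin and counted; each value is the mean of eight plates.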

V79-4 [2] = test: Induction of unscheduled DNA synthesis in chinese hamster V79-4 cells assessed as DNA synthesis at 10^-3 M measured at 8 hrs by [3H]thymidine uptake /autoradiography in presence of 2 x 10^-3 M hydroxyurea; settings: Cricetulus griseus, v79-4, 8 h, 1000 µM
[3] = Cytotoxicity against chinese hamster V79-4 cells assessed as survival using 5 x 10^5 cells per plate at […] after 24 hrs; format: cell-based, Cricetulus griseus; settings: read-out: Survival
V79-4 [4] = test: Induction of unscheduled DNA synthesis in chinese hamster V79-4 cells assessed as DNA synthesis at 10^-4 to 10^-5 M measured at 0 to 5 hrs by [3H]thymidine uptake /autoradiography in presence of 2 x 10^-3 M hydroxyurea; settings: Cricetulus griseus
V79-4 [5] = test: Induction of unscheduled DNA synthesis in chinese hamster V79-4 cells assessed as DNA synthesis at 10^-3 to 10^-5 M measured at 8 hrs by [3H]thymidine uptake /autoradiography in presence of 2 x 10^-3 M hydroxyurea; settings: Cricetulus griseus, v79-4, 8 h
V79-4 [6] = test: Inhibition of scheduled DNA synthesis in chinese hamster V79-4 cells assessed as DNA synthesis at 10^-4 M measured at 10 hrs by [3H]thymidine uptake /autoradiography (reference value: 81.7 %); format: functional, Cricetulus griseus; design: scale not given: the % may be the effect or the level left
V79-4 [7] = test: Inhibition of scheduled DNA synthesis in chinese hamster V79-4 cells assessed as DNA synthesis at 10^-3 M measured at 10 hrs by [3H]thymidine uptake /autoradiography (reference value: 81.7 %); format: functional, Cricetulus griseus; design: scale not given: the % may be the effect or the level left
V79-4 [8] = test: Inhibition of scheduled DNA synthesis in chinese hamster V79-4 cells assessed as DNA synthesis at 10^-5 M measured at 10 hrs by [3H]thymidine uptake /autoradiography (reference value: 81.7 %); format: functional, Cricetulus griseus; design: scale not given: the % may be the effect or the level left
[9] = Cytotoxicity against chinese hamster V79-4 cells assessed as survival using 1 x 10^5 cells per plate at […] after 24 hrs; format: cell-based, Cricetulus griseus; settings: read-out: Survival
[10] = Cytotoxicity against chinese hamster V79-4 cells assessed as survival using 5 x 10^5 cells per plate at 10^-3 M after 24 hrs; format: cell-based, Cricetulus griseus; settings: read-out: Survival; method in brief: as §1
[11] = Cytotoxicity against chinese hamster V79-4 cells assessed as survival using 5 x 10^5 cells per plate at 10^-4 M after 24 hrs; format: cell-based, Cricetulus griseus; settings: read-out: Survival; method in brief: as §1
V79-4 [12] = test: Mutagenicity in chinese hamster V79-4 cells assessed as mutation frequency measured per 1 x 10^5 cells per plate at 10^-4 M after 24 hrs relative to control; format: toxicity, cell-based, Cricetulus griseus; settings: v79-4, 24 h, 100 µM
V79-4 [13] = test: Inhibition of scheduled DNA synthesis in chinese hamster V79-4 cells assessed as DNA synthesis at 10^-3 M measured at 10 hrs by [3H]thymidine uptake /autoradiography (reference value: 83.3 %); format: functional, Cricetulus griseus; design: scale not given: the % may be the effect or the level left
V79-4 [14] = test: Mutagenicity in chinese hamster V79-4 cells assessed as mutation frequency measured per 5 x 10^5 cells per plate at 10^-5 M after 24 hrs relative to control; format: toxicity, cell-based, Cricetulus griseus; settings: v79-4, 24 h, 10 µM
Method in brief: (§2)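 V-79A cells plated at 5×10⁵ or 1×10⁵ per dish in MEM + 5% FCS and allowed 2 h to attach. Exposed 24 h at 37 °C to 10⁻³–10⁻⁵ M drug or none, washed in PBS, then grown 12 days in MEM + 10% FCS with 10⁻³ M ouabain. Resistant colonies were counted after hematoxylin/eosin staining, averaging 20 plates, and expressed per 5×10⁵ cells.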

V79-4 [15] = test: Mutagenicity in chinese hamster V79-4 cells assessed as mutation frequency measured per 5 x 10^5 cells per plate at 10^-4 M after 24 hrs relative to control; format: toxicity, cell-based, Cricetulus griseus; settings: v79-4, 24 h, 100 µM; method in brief: as §2
[16] = Cytotoxicity against chinese hamster V79-4 cells assessed as survival using 1 x 10^5 cells per plate at 10^-3 M after 24 hrs; format: cell-based, Cricetulus griseus; settings: read-out: Survival; method in brief: as §1
V79-4 [17] = test: Inhibition of scheduled DNA synthesis in chinese hamster V79-4 cells assessed as DNA synthesis at 10^-4 M measured at 10 hrs by [3H]thymidine uptake /autoradiography (reference value: 83.3 %); format: functional, Cricetulus griseus; design: scale not given: the % may be the effect or the level left
V79-4 [18] = test: Inhibition of scheduled DNA synthesis in chinese hamster V79-4 cells assessed as DNA synthesis at 10^-5 M measured at 10 hrs by [3H]thymidine uptake /autoradiography (reference value: 83.3 %); format: functional, Cricetulus griseus; design: scale not given: the % may be the effect or the level left
V79-4 [19] = test: Inhibition of scheduled DNA synthesis in chinese hamster V79-4 cells assessed as DNA synthesis at 10^-3 M measured at 10 hrs by [3H]thymidine uptake /autoradiography (reference value: 85.2 %); format: functional, Cricetulus griseus; design: scale not given: the % may be the effect or the level left
V79-4 [20] = test: Induction of unscheduled DNA synthesis in chinese hamster V79-4 cells assessed as DNA synthesis at 10^-3 to 10^-5 M measured at 0 to 8 hrs by [3H]thymidine uptake /autoradiography in presence of 2 x 10^-3 M hydroxyurea; settings: Cricetulus griseus
V79-4 [21] = test: Inhibition of scheduled DNA synthesis in chinese hamster V79-4 cells assessed as DNA synthesis at 10^-5 M measured at 10 hrs by [3H]thymidine uptake /autoradiography (reference value: 85.2 %); format: functional, Cricetulus griseus; design: scale not given: the % may be the effect or the level left
V79-4 [22] = test: Inhibition of scheduled DNA synthesis in chinese hamster V79-4 cells assessed as DNA synthesis at 10^-4 M measured at 10 hrs by [3H]thymidine uptake /autoradiography (reference value: 85.2 %); format: functional, Cricetulus griseus; design: scale not given: the % may be the effect or the level left

| SMILES | viability at 24 h, 100 µM [1] [%] | Activity (V79-4 [2]) | viability at 24 h, 10 µM [3] [%] | Activity (V79-4 [4]) | viability at 24 h, 10 µM [9] [%] | viability at 24 h, 1000 µM [10] [%] | viability at 24 h, 100 µM [11] [%] | viability at 24 h, 1000 µM [16] [%] | further results |
| --- | --- | --- | --- | --- | --- | --- | --- | --- | --- |
| CC(CN(CC(=O)O)CC(=O)O)N(CC(=O)O)CC(=O)O (centres undefined) | 85 | Toxic | 94 | Non-toxic | 94 | 1 | 85 |  | Activity (V79-4 [5]): Toxic; Activity (V79-4 [6]): 64.7%; Activity (V79-4 [7]): 61.1%; Activity (V79-4 [8]): 69.2% |
| O=C1CN([C@H]2C[C@@H]2N2CC(=O)NC(=O)C2)CC(=O)N1 (relative stereo) | 50 | Toxic | 70 | Non-toxic | 70 | 30 | 50 | 30 | Activity (V79-4 [12]): Non-toxic; Activity (V79-4 [13]): 76.3%; Activity (V79-4 [14]): Non-toxic; Activity (V79-4 [15]): Non-toxic; Activity (V79-4 [17]): 78.3%; Activity (V79-4 [18]): 82.2% |
| COC(=O)CN(CC(=O)OC)[C@@H]1C[C@H]1N(CC(=O)OC)CC(=O)OC (relative stereo) | 2 |  | 90 |  | 90 | 0.02 | 2 | 0.02 |  |
| O=C(O)CN(CC(=O)O)[C@@H]1C[C@H]1N(CC(=O)O)CC(=O)O (relative stereo) |  |  | 10 |  | 10 | 0.04 | 0.6 |  | Activity (V79-4 [19]): 7.3%; Activity (V79-4 [20]): Toxic; Activity (V79-4 [21]): 83.8%; Activity (V79-4 [22]): 75.5% |
